# From ChEMBL document CHEMBL1131236, “Antitumor agents. 185. Synthesis and biological evaluation of tridemethylthiocolchicine analogues as novel topoisomerase II inhibitors” (J Med Chem, 1998)
# Experiments:
# KB [1] = assay: In vitro growth inhibition of KB, epidermoid carcinoma of the nasopharynx.; assay type: functional, cell-based; conditions: Homo sapiens
# In short: (§1)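 Human tumor lines screened in-house: KB, A549, MCF-7, CAKI-1 and SK-MEL-2. Read-out was SRB staining with absorbance at 562 nm.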
# CAKI-1 [2] = assay: In vitro growth inhibition of CAKI-1, Kidney carcinoma; assay type: functional, cell-based; conditions: Homo sapiens; in short: as §1
# SK-MEL-2 [3] = assay: In vitro growth inhibition of SK-MEL-2, malignant melanoma; assay type: functional, cell-based; conditions: Homo sapiens; in short: as §1
# [4] = molecular target: T1, DNA topoisomerase 1 (Homo sapiens) (UniProt P11387); assay: In vitro inhibition against topoisomerase I activity Measured as ATP independent relaxation of supercoiled plasmid DNA compared to enzyme and DNA control reaction relative to Camptothecin (100 uM)
# T1 sequence (whole entry): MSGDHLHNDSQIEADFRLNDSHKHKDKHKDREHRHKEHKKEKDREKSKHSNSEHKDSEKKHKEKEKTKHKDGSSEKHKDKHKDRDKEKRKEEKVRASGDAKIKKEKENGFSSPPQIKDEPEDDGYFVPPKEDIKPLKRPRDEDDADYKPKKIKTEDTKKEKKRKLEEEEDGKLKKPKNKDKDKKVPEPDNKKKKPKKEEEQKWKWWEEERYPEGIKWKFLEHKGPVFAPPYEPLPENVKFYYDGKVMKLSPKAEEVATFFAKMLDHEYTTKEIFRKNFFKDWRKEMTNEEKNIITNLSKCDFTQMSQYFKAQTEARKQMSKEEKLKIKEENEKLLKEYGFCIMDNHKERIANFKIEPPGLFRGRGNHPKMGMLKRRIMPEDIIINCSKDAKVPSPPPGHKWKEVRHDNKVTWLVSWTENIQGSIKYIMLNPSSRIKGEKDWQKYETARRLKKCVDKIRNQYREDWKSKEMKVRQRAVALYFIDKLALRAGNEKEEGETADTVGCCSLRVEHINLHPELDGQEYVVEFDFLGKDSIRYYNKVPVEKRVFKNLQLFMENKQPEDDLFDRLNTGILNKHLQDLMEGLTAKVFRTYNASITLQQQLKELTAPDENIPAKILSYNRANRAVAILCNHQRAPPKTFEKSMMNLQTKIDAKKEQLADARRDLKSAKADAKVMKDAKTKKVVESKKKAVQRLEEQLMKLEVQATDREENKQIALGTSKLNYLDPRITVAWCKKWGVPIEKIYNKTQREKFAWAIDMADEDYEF
# In short: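 Topo I inhibition read as ATP-independent relaxation of supercoiled plasmid DNA, compared with enzyme and DNA control reactions. Camptothecin at 100 μM was the positive control.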
# SK-MEL-2 [5] = assay: In vitro percent inhibition of growth of SK-MEL-2, malignant melanoma; assay type: functional, Homo sapiens
# MCF7 [6] = assay: (§2) In vitro growth inhibition of MCF-7, breast adenocarcinoma.; assay type: functional, cell-based; conditions: Homo sapiens; in short: as §1
# CAKI-1 [7] = assay: In vitro percent inhibition of growth of CAKI-1, Kidney carcinoma; assay type: functional, Homo sapiens
# A549 [8] = assay: In vitro growth inhibition of A549, lung carcinoma.; assay type: functional, cell-based; conditions: Homo sapiens; in short: as §1
# DNA topoisomerase II [9] = molecular target: T2, DNA topoisomerase II (Homo sapiens, UniProt P11388+Q02880); assay: (§3) In vitro activity against mammalian topoisomerase II measured as ATP-dependent unknotting of P4 DNA compared to enzyme and DNA control; assay type: protein assay; conditions: concentration not given here
# In short: (§4)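 Topo II inhibition read as ATP-dependent unknotting of P4 DNA, compared with enzyme-only and DNA-only control reactions.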
# Tubulin = assay type: protein-complex assay
# MCF7 [10] = assay: In vitro percent inhibition of MCF-7, breast adenocarcinoma.; Range 23-48; assay type: functional, Homo sapiens
# SK-MEL-2 [11] = assay: In vitro percent inhibition of SK-MEL-2 cells, malignant melanoma.; Range 26-41; assay type: functional, Homo sapiens
# SK-MEL-2 [12] = assay: In vitro growth inhibition of SK-MEL-2, malignant melanoma.; assay type: functional, cell-based; conditions: Homo sapiens; in short: as §1
# CAKI-1 [13] = assay: In vitro percent inhibition of CAKI-1, Kidney carcinoma; Range 12-38; assay type: functional, Homo sapiens
# A549 [14] = assay: In vitro percent inhibition of A549, lung carcinoma.; Range 18-43
# DNA topoisomerase II [15] = molecular target: T2, DNA topoisomerase II; assay: In vitro inhibitory activity at 100 uM against topoisomerase II measured as ATP-dependent unknotting of P4 DNA compared to enzyme and DNA control.; assay type: protein assay
# [16] = molecular target: T1, DNA topoisomerase 1 (Homo sapiens); assay: In vitro inhibitory activity at 100 uM against topoisomerase I measured as ATP-independent relaxation of supercoiled plasmid DNA compared to enzyme and DNA control.
# MCF7 [17] = assay: In vitro percent inhibition of MCF-7, breast adenocarcinoma.; assay type: functional, Homo sapiens
# A549 [18] = assay: In vitro percent inhibition of A549, lung carcinoma; assay type: functional, Homo sapiens
# A549 [19] = assay: In vitro growth inhibition of A549, lung carcinoma; assay type: functional, cell-based; conditions: Homo sapiens; in short: as §1
# CAKI-1 [20] = assay: (§5) In vitro percent inhibition of CAKI-1, Kidney carcinoma; assay type: functional, Homo sapiens; parameters: concentration or dose not given beside the values
# SK-MEL-2 [21] = assay: In vitro percent inhibition of SK-MEL-2 cells, malignant melanoma.; assay type: functional, Homo sapiens; parameters: concentration or dose not given beside the values
# A549 [22] = assay: In vitro percent inhibition of A549, lung carcinoma.; assay type: functional, Homo sapiens
# KB [23] = assay: In vitro epidermoid carcinoma of the nasopharynx; assay type: functional, Homo sapiens; in short: as §1
# DNA topoisomerase II [24] = molecular target: T2, DNA topoisomerase II; assay: as §3; assay type: protein assay; in short: as §4
# KB [25] = assay: In vitro growth inhibition of KB, epidermoid carcinoma of the nasopharynx; assay type: functional, cell-based; conditions: Homo sapiens; in short: as §1
# A549 (Homo sapiens) = assay: In vitro percent inhibition of A549, lung carcinoma
# MCF7 [26] = assay: as §2; assay type: functional, Homo sapiens; in short: as §1
# CAKI-1 [27] = assay: as §5; assay type: functional, Homo sapiens
# SK-MEL-2 [28] = assay: In vitro percent inhibition of SK-MEL-2, malignant melanoma.; assay type: functional, Homo sapiens
# KB [29] = assay: In vitro percent inhibition of KB, epidermoid carcinoma of the nasopharynx.; assay type: functional, Homo sapiens
# Tubulin alpha chain = Tubulin alpha chain (Sus scrofa, UniProt P02550); assay: In vitro inhibition of mammalian tubulin polymerization by 50%; Inactive
# Sequence of Tubulin alpha chain (P02550 whole entry, looked up): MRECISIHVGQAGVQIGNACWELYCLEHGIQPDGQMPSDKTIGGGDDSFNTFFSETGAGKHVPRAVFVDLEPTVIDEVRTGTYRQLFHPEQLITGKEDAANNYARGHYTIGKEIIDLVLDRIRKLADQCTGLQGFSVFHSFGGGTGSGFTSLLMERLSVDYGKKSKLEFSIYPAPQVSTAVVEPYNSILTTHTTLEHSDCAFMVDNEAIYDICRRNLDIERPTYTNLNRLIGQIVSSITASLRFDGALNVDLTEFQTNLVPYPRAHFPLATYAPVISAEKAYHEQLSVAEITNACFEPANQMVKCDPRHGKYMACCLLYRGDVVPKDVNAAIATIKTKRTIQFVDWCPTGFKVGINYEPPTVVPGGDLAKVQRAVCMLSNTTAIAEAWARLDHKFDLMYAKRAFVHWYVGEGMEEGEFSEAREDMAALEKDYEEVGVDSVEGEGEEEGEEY
Compound,EC50 (KB [1]),EC50 (CAKI-1 [2]),EC50 (MCF7 [6]),EC50 (A549 [8]),IC50 (Tubulin),EC50 (SK-MEL-2 [12]),inhibition (DNA topoisomerase II [15]),inhibition [16],Inhibition (MCF7 [17]),Inhibition (CAKI-1 [20]),Inhibition (SK-MEL-2 [21]),Inhibition (A549 [22]),other results
COC(=O)Oc1cc2c(c(OC(=O)OC)c1OC(=O)OC)-c1ccc(SC)c(=O)cc1[C@@H](NC(=O)c1ccc([N+](=O)[O-])cc1)CC2,6.5 µg/mL,> 26.2 µg/mL,13.1 µg/mL,24.2 µg/mL,> 40 µM,–,–,–,–,–,–,–,EC50 (SK-MEL-2 [3]): > 26.2 µg/mL; inhibition [4]: 0%; Inhibition (SK-MEL-2 [5]): 44%; Inhibition (CAKI-1 [7]): 38%; inhibition (DNA topoisomerase II [9]): 0%
CSc1ccc2c(cc1=O)[C@@H](NC(=O)c1ccc([N+](=O)[O-])cc1)CCc1cc(OC(C)=O)c(OC(C)=O)c(OC(C)=O)c1-2,2.7 µg/mL,> 0.3 µg/mL,> 0.15 µg/mL,> 0.15 µg/mL,> 40 µM,> 0.3 µg/mL,0%,0%,–,–,–,–,Inhibition (MCF7 [10]): 23%; Inhibition (SK-MEL-2 [11]): 26%; Inhibition (CAKI-1 [13]): 12%; Inhibition (A549 [14]): 18%
CSc1ccc2c(cc1=O)[C@@H](NC(=O)c1ccc([N+](=O)[O-])cc1)CCc1cc(OC(=O)C(C)C)c(OC(=O)C(C)C)c(OC(=O)C(C)C)c1-2,25.5 µg/mL,> 27.6 µg/mL,> 27.6 µg/mL,–,> 40 µM,27.6 µg/mL,0%,0%,43%,17%,–,–,Inhibition (A549 [18]): 19%; EC50 (A549 [19]): > 27.6 µg/mL
CSc1ccc2c(cc1=O)[C@@H](NC(=O)c1ccc([N+](=O)[O-])cc1)CCc1cc(O)c(O)c(O)c1-2,7.7 µg/mL,> 9.6 µg/mL,> 9.6 µg/mL,> 9.6 µg/mL,> 40 µM,> 9.6 µg/mL,100%,< 100%,38%,20%,0%,36%,–
CSc1ccc2c(cc1=O)[C@@H](NC(C)=O)CCc1cc(O)c(O)c(O)c1-2,–,–,13.6 µg/mL,–,–,–,–,–,–,22%,0%,–,Inhibition (KB [23]): 0%; IC50 (DNA topoisomerase II [24]): 9 µM; EC50 (KB [25]): > 17.8 µg/mL
CSc1ccc2c(cc1=O)[C@@H](NC(=O)c1ccc(N)cc1)CCc1cc(O)c(O)c(O)c1-2,> 18 µg/mL,> 18 µg/mL,14.8 µg/mL,> 18 µg/mL,–,> 18 µg/mL,–,–,–,13%,0%,–,Inhibition (KB [23]): 35%; Inhibition (A549 (Homo sapiens)): 39%
CCC(=O)Oc1cc2c(c(OC(=O)CC)c1OC(=O)CC)-c1ccc(SC)c(=O)cc1[C@@H](NC(=O)c1ccc([N+](=O)[O-])cc1)CC2,12.3 µg/mL,> 25.9 µg/mL,> 12.9 µg/mL,> 25.9 µg/mL,> 40 µM,12.9 µg/mL,0%,0%,–,16%,–,29%,Inhibition (MCF7 [26]): 40%
Br.CSc1ccc2c(cc1=O)[C@@H](N)CCc1cc(O)c(O)c(O)c1-2,> 13.2 µg/mL,> 13.2 µg/mL,> 13.2 µg/mL,> 13.2 µg/mL,–,> 13.2 µg/mL,100%,0%,23%,–,–,0%,Inhibition (CAKI-1 [27]): 2%; Inhibition (SK-MEL-2 [28]): 0%; Inhibition (KB [29]): 0%
COc1cc([C@@H]2c3cc4c(cc3[C@@H](O[C@@H]3O[C@@H]5CO[C@@H](C)O[C@H]5[C@H](O)[C@H]3O)[C@H]3COC(=O)[C@H]23)OCO4)cc(OC)c1O [ETOPOSIDE],–,–,–,–,–,–,–,–,–,–,–,–,IC50 (Tubulin alpha chain): Not Active
